# Assays:
# E. coli K12 [1] = experiment: Zeta potential of treated bacteria by DLS; format: cell-based, Escherichia coli; conditions: E. coli K12, PAs at 10X MIC
# E. coli K12 [2] = experiment: Inner membrane permeabilization assay; format: cell-based, Escherichia coli; conditions: E. coli K12, 0.5, 1 and 2X MIC, monitored for 180 mins, absorbance 415 nm, 37 °C, triplicate
# Procedure, shortened: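 Assay for β-galactosidase release into the medium using ONPG as substrate, adapted from a published method. Test compound was dissolved in PBS at 1 mg/mL, annealed at 80 °C for 30 min, aged overnight, then diluted in PBS or media. Controls were polymyxin B (positive) and bacteria with ONPG and PBS (negative). o-Nitrophenol absorbance at 415 nm was read at intervals at 37 °C.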
# A. baumannii [3] = experiment: Membrane permeability, PI uptake; format: cell-based, Acinetobacter baumannii; conditions: 1 and 2X MIC, 2 hours
# Procedure, shortened: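 Bacteria washed and resuspended at 0.3 McFarland in 5 mM HEPES/20 mM glucose, pH 7.4, with propidium iodide at 7.5 μg/mL final. Test compound was given to MRSA JE2 at 0.5, 1 and 2X MIC and to A. baumannii at 1 and 2X MIC. Controls were untreated cells, polymyxin B and daptomycin. Incubated 2 h at 37°C; fluorescence read at ex 535 nm/em 615 nm.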
# A. baumannii [4] = experiment: Membrane depolarization, DiSC 3; format: cell-based, Acinetobacter baumannii; conditions: 1 and 2X MIC, 2 hours
# Procedure, shortened: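 Cells suspended at 0.5 McFarland in 5 mM HEPES/20 mM glucose, pH 7.4, with DiSC3(5) at 1 μM final. Test compound at 1 and 2X MIC; controls were untreated cells, polymyxin B and daptomycin. Incubated 2 h at 37°C. Fluorescence read at ex 622 nm/em 670 nm; dye release into medium raises signal.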
# MRSA JE2 = experiment: Zeta potential of treated bacteria by DLS; format: cell-based, Staphylococcus aureus; conditions: 1 hour treatment
# Procedure, shortened: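 Bacteria were cultured 18–20 h, resuspended in PBS and adjusted to 5 X 10^7 CFU/mL. They were treated 1 h with test compound at 10X MIC; test compound was pre-annealed in PBS and aged overnight. Controls were untreated cells, polymyxin B and daptomycin. Zeta potential was then measured by DLS at 25 °C.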
Substance,change of bacterial zeta potential (E. coli K12 [1]),order of membrane permeability (ONPG) (E. coli K12 [2]),PI intensity (membrane permeability) (A. baumannii [3]),"order of activity, DiSC 3(5) (A. baumannii [4])",change of bacterial zeta potential (MRSA JE2)
Polymyxin B [PMB],does not show a notable change,PMB > PA 26 > PA 3 > PA 9,significant increase in PI intensity,PA 26 > PMB > PA 9,
daptomycin,,,,,induces (slightly) the zeta potential to be more negative
